Four molecules from PMC4423805 (Science (New York, N.Y.), 2015) can be followed below.

Where only a bound is given, the exact number is not on record here.

One series deals with Runt domain. As to the kind of experiment: 15N-1H HSQC / STD NMR binding to Runt domain.
For a further series, the system named is CBFβ. As to the kind of experiment: 15N-1H HSQC / STD NMR binding to CBFβ. The settings on record: upon addition of compound.
The target in series [1] is CBFβ-SMMHC binding to the RUNX1 Runt domain. Nature of the series: FRET assay of CBFβ-SMMHC binding to RUNX1 Runt domain. The settings on record: read-out: FRET IC50; 10 nM Cerulean-Runt domain and 10 nM Venus-CBFβ-SMMHC. Summed up:
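FRET binding assay with 10 nM Cerulean-RUNX1 Runt domain and 10 nM Venus-CBFβ-SMMHC titrated with test compound. Read-out is the emission intensity ratio at 525/474 nm. Untagged CBFβ (100 and 1000 nM) served as a dissociation reference. IC50 was fitted from the mean and SD of three independent measurements.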

Series [2] can be described thus: Pharmacokinetics in mouse plasma. Format: in vivo.
Series [3] has as its system primary human inv(16) AML samples. As to the kind of experiment: Colony-forming units, primary inv. Format: cell-based. Summed up: (§1)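 Colony-forming unit assays on CD34+ purified primary human cells treated with the test compound at set concentrations (5 and 10 μM cited for inv(16) samples): inv(16) AML, normal-karyotype AML, or cord blood. Colonies are expressed as percent of DMSO vehicle control. Assays were run in triplicate, with SD; significance by unpaired t-test.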

A short description of series [4]: Stability in liver microsomes. Format: in vitro ADME. Background: Microsomes from liver hold many membrane-bound enzymes, among them those of drug oxidation.
In series [5] the target is RUNX1, endogenous in ME-1 cells (human (endogenous in ME-1)) (UniProt Q01196). Nature of the series: co-IP.
Chain of RUNX1, endogenous in ME-1 cells (human (endogenous in ME-1)) (Q01196 whole entry): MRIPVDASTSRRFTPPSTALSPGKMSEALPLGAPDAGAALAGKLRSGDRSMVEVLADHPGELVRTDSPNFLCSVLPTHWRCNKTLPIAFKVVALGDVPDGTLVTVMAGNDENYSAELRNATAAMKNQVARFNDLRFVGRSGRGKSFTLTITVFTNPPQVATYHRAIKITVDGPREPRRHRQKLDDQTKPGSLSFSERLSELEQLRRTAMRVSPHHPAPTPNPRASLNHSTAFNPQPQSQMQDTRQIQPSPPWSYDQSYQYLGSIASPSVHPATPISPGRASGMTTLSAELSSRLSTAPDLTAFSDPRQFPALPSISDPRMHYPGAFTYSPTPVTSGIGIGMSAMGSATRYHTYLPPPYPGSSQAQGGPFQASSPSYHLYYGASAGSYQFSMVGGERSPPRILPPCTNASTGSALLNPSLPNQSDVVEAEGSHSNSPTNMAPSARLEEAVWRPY
Series [6] has as its system primary human AML samples with normal karyotype. As to the kind of experiment: Colony-forming units, normal karyotype AML samples. The class given is cell-based. Summed up: as §1
For series [7], the system named is normal human bone marrow cells. As to the kind of experiment: MTT assay, normal human bone marrow cells. The class given is cell-based. The settings on record: read-out: IC50 in normal human bone marrow cells, 48 hours. In short, it runs like this:
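Normal human bone marrow cells treated with a dose range of test compound for 48 hours and assessed by MTT conversion. Values are normalized to the DMSO-treated group. Each point is the mean of triplicate experiments, with SD.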

A further series has as its target CBFβ-SMMHC. As to the kind of experiment: Isothermal titration calorimetry. The class given is binding. Conditions: read-out: dissociation constant (KD), ITC. Background: In ITC the heat of successive injections is recorded.
The test system of series [8] is RUNX1 occupancy at RUNX3, CSF1R, and CEBPA promoters. As to the kind of experiment: Chromatin immunoprecipitation of RUNX1 occupancy, U937 cells. Format: cell-based, human. The settings on record: inv(16)-negative U937 cells, 1 μM. In short, it runs like this:
(§2)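 Chromatin immunoprecipitation of RUNX1 at the RUNX3, CSF1R and CEBPA loci in ME-1 and U937 cells treated with 1 μM test compound for 6 hours. Occupancy is expressed as fold enrichment relative to DMSO-treated cells. Data are means of triplicate experiments with SD; significance by unpaired t-test.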

Series [9] concerns Cbfb+/MYH11:Ras+/G12D leukemic cells. As to the kind of experiment: inv. The class given is in vivo, mouse. The settings on record: 200 mg/kg of body weight per day for 10 days, days 5 to 15 posttransplantation. In short, it runs like this: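 Mice (n = 11 per group) were transplanted with 2 × 10^3 Cbfb+/MYH11;Ras+/G12D leukemic cells. After 5 days for engraftment, they received DMSO vehicle or 200 mg/kg/day test compound for 10 days (days 5–15 post-transplant). Disease latency was followed by Kaplan-Meier survival.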

Another series has as its system CBFβ-SMMHC-RUNX1 binding. As to the kind of experiment: Coimmunoprecipitation of CBFβ-SMMHC-RUNX1 in ME-1 cells. The class given is cell-based, human. The settings on record: 1 μM, 6 hours. In short, it runs like this:
(§3)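 ME-1 cells treated with 1 μM test compound for 3 and 6 hours. RUNX1 association with CBFβ and with CBFβ-SMMHC was assessed by coimmunoprecipitation, and binding was quantified from three experiments.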

The next series concerns ME-1 cells. Nature of the series: Annexin V and 7AAD viability staining, ME-1. The class given is cell-based, human. The settings on record: read-out: ME-1 cell growth IC50, 48 hours. In short, it runs like this:
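ME-1 inv(16) cells exposed to the test compound across a dose range for 48 hours, then scored by annexin V and 7AAD viability staining. Values are normalized to the DMSO-treated group. Each point is the mean of triplicate experiments, with SD.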

Series [10] is described as follows: Toxicity after 7 days of administration. The class given is in vivo.
The subject of series [11] is primary human inv(16) AML samples. Nature of the series: Viability. Conditions: 48 hours, 5 and 10 μM. The class given is cell-based. Summed up: (§4)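 Primary human AML cells treated with test compound at set concentrations for 48 hours, and viability read by annexin V/7AAD relative to DMSO vehicle. Inv(16) material comprised four CD34+ purified samples; normal-karyotype AML samples were used as given. Each sample was the average of duplicate treatments, with mean and SD across samples.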

The test system of series [12] is RUNX1 occupancy at RUNX3, CSF1R, and CEBPA promoters. As to the kind of experiment: Chromatin immunoprecipitation of RUNX1 occupancy, ME-1 cells. Format: cell-based, human. Conditions: 6 hours. Summed up:
as §2

A further series relates to CBFβ-RUNX1 binding. As to the kind of experiment: Coimmunoprecipitation of CBFβ-RUNX1 in ME-1 cells. The settings on record: 1 μM. The class given is cell-based, human. Summed up: as §3
The subject of series [13] is primary human AML samples with normal karyotype. Nature of the series: Viability. Format: cell-based. The settings on record: 48 hours. Summed up:
as §4

The next series concerns CD34+ cord blood cells. As to the kind of experiment: Colony-forming units, CD34+ cord blood cells. Format: cell-based, human. Summed up: as §1
In series [14] the test system is RUNX1, CBFβ, and CBFβ-SMMHC. As to the kind of experiment: Protein stability of RUNX1, CBFβ and CBFβ-SMMHC. Format: cell-based.
The test system of series [15] is expression of RUNX3, CSF1R, and CEBPA. As to the kind of experiment: qRT-PCR expression of RUNX1 target genes, ME-1 cells. Conditions: 6 or 12 hours. The class given is cell-based, human. In short, it runs like this:
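qRT-PCR of RUNX3, CSF1R, CEBPA and control gene PIN1 in ME-1 and U937 cells treated with 1 μM test compound for 6 and 12 hours. Expression is normalized to the DMSO control group. Data are means of triplicate experiments with SD; significance by unpaired t-test.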

Series [16] has as its system 11 human leukemia cell lines. Nature of the series: Panel of 11 human leukemia cell lines. The class given is cell-based.

Chain of CBFβ-SMMHC (Q13951 1-165 limits assumed): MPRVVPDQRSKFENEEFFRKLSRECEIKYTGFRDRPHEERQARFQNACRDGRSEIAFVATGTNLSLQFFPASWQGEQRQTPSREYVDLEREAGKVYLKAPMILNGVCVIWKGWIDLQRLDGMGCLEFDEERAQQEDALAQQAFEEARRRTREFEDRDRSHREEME

For orientation: IC50 means the concentration that gives 50% inhibition. As to `COc1ccc2nc(-c3ccccn3)[nH]c2c1` [AI-4-57], the “interaction with Runt domain by NMR” value in the series with Runt domain is reported as “No interaction was observed”. Moreover, the “chemical shift changes in HSQC spectrum of CBFβ” value with CBFβ is on record as “chemical shift perturbations”. Moreover, the IC50 in series [1] was found to be 22 ± 8 µM. Besides, in series [2], the “half-life (t½)” value is 0.617 h.

For the molecule `FC(F)(F)Oc1ccc2nc(-c3ccccn3)[nH]c2c1` [AI-10-47], in series [1], the IC50 turned out to be 2 ± 0.03 µM. Also, the “change in CFUs of inv(16) AML cells” value in [3] was “no change”. Further, in [4], the “stability in liver microsomes” value is “reduced the metabolic liability”.

For CBFβ-SMMHC, endogenous in ME-1 cells, in [5], the percent dissociation with AI-10-49 (1 μM, 6 hours) amounted to 90%.

Broadly, the Kd is the free concentration of one partner at which half of the binding sites on the other are occupied at equilibrium, for simple one-to-one binding. On to AI-10-49, for which, in series [6], the “change in CFUs of AML cells with normal karyotype” value is listed as “no change”. Besides, the values for the IC50 (in series [7]; with ME-1 cells; in series [1]) were > 25 µM, 0.6 µM and 0.26 ± 0.01 µM, respectively. Further, the Kd on CBFβ-SMMHC was found to be 0.168 µM. Further, the “RUNX1 occupancy increase in U937 cells” value in series [8] is “Neither”. Also, the “median latency (survival)” value in series [9] amounted to 61 days. For the same molecule, the “dissociation of RUNX1 from CBFβ-SMMHC” value in the series with CBFβ-SMMHC-RUNX1 binding is on record as 90%. The toxicity result in series [10] is given as “no evidence of toxicity”. Further, the “viability of inv(16) patient cells” value in series [11] is on record as “reduced”. In addition, in series [12] (1 μM, relative to DMSO), the “RUNX1 occupancy at CEBPA promoter” value is 8 fold. Besides, in series [12] (1 μM, relative to DMSO), the “RUNX1 occupancy at CSF1R promoter” value is reported as 2.2 fold. Further, in series [12] (1 μM, relative to DMSO), the “RUNX1 occupancy at RUNX3 promoter” value came out at 8 fold. The “RUNX1 occupancy at control loci” value in [12] is “no enrichment was observed”. In the series with CBFβ-RUNX1 binding, the “effect on CBFβ-RUNX1 association” value was “only a modest effect”. In addition, the “inhibition of CFUs of inv(16) AML cells” value in [3] (5 μM) is recorded as 40%; in series [3] (10 μM), 60%. In addition, in [13], the “viability of normal karyotype AML samples” value is recorded as “not affected”. The “half-life (t½)” value in [2] was found to be 6.33 h. The “change in CFUs of CD34+ cord blood cells” value in the series on CD34+ cord blood cells is “no change”. For the same molecule, in series [14], the “stability of RUNX1, CBFβ, and CBFβ-SMMHC” value is recorded as “not affected”. In addition, in [15] (1 μM), the “expression of RUNX3, CSF1R, and CEBPA” value is reported as “increased expression”. For the same molecule, the “expression of control gene PIN1” value in [15] was “no effect”. For the same molecule, the “sensitivity of leukemia cell line panel” value in series [16] is “ME-1 cells were the only cell line highly sensitive”.
